Target: Signal transducer and activator of transcription 3 (Homo sapiens, UniProt P40763)
Experiment: Inhibition of IFN gamma-induced STAT3 (unknown origin) activation in HeLa-STAT3-Luc cells after 6 hrs by luciferase reporter gene assay
Summary of the method: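 HeLa-STAT3-Luc reporter cells (15 × 10⁴ cells/mL, DMEM with 10% FBS, 37 °C, 5% CO2) were preincubated with the compounds at rising concentrations, then stimulated with IFNγ for 6 h. Lysate luciferase is expressed as percent inhibition, with IFNγ-induced activity set as 100%.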

Chain of Signal transducer and activator of transcription 3 (P40763 whole entry): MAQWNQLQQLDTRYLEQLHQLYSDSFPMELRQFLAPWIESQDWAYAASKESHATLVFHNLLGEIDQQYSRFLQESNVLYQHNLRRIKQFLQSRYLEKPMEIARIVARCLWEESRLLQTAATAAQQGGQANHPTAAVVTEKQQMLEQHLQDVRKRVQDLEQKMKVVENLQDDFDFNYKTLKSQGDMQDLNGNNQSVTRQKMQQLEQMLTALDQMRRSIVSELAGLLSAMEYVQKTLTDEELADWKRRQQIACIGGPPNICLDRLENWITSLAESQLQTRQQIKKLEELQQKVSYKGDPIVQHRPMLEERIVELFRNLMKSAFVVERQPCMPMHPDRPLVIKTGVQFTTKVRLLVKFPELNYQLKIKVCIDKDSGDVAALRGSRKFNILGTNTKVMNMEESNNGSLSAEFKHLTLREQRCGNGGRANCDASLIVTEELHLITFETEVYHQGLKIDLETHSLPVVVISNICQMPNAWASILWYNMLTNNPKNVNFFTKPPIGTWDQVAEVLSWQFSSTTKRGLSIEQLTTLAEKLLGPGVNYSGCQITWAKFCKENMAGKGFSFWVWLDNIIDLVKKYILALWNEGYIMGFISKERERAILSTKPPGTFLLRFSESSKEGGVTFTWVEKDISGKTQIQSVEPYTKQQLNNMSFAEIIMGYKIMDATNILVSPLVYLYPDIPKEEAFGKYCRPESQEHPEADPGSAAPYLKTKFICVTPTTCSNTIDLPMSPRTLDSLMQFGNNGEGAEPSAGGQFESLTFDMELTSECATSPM

With CC(C)=CC(=O)C[C@H](C)c1ccc(C)cc1 [(+)-(S)-ar-turmerone] the IC50 was 14.2 µM.

Reference: BindingDB's records for doi:10.1021/acs.jnatprod.5b00637 (University of Eastern Piedmont, 2016)
